# NPY-Y1 antag – blocks the human neuropeptide Y Y1 receptor. P25929. HEK293-CNG Y1 cells, membrane potential fluorescence; NPY at EC95, then isoproterenol. inhibition, % at 3.6 µM. 200,000 tested, 1% active;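 active = inhibition above the campaign mean inhibition of all tested compounds plus 3 SD, cut at about 20% in these data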
#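 Assay system: HEK293 cells with Y1 receptor plus CNG channel | Probe or stimulus: NPY (25 nM), isoproterenol (1 µM), Ro 20-1724 (25 µM) | Timing: Compound incubation 1 h at room temperature, readout 45 min post-stimulation | Measured by: Membrane-potential fluorescent dye readout | Benchmarks: High control isoproterenol alone, low control NPY with isoproterenol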
# S1P4 ag – activates the human S1P4 receptor. O95977. S1P4-expressing cell line, agonist reporter assay. activation, % at 4.98 µM. 220,000 tested, 0.35% active; in the data active = activation above about 11%
# S1P4 antag – antagonists of human S1P4 receptor. S1P4-expressing cells, antagonist mode, reporter read-out. inhibition, % at 4.98 µM. 220,000 tested, 0.26% active. AID 1510; in the data active = inhibition above about 29%
# NPY1 pot ag – potentiators or agonists of human neuropeptide Y receptor Y1; activation, % at 3.6 µM; 220,000 tested, 0.37% active; NPY-Y1 expressing cells, potentiator/agonist activation; in the data active = activation above about 33%, passing the limit was not always enough;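 note: cells stimulated with NPY at EC10 then isoproterenol at EC100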
# NPY2 pot ag – potentiates or activates human NPY-Y2 receptor; activation, % at 3.6 µM; 220,000 tested, 0.45% active; cells expressing NPY-Y2, potentiator/agonist read-out; P49146; in the data active = activation above about 27%;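 note: cells stimulated with NPY near EC25 plus isoproterenol at EC100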
# Target sequence (P49146 whole entry, looked up): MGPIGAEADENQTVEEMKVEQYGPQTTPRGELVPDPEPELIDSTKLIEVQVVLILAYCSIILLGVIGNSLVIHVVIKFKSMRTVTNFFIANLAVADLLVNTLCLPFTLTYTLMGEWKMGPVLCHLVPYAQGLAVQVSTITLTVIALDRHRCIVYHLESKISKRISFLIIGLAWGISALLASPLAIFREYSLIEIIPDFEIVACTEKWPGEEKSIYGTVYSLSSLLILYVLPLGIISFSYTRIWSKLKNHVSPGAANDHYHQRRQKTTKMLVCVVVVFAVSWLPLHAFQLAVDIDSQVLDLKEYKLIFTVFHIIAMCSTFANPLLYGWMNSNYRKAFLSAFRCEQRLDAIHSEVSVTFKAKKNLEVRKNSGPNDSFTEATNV
# NPY-Y2 antag – NPY-Y2 (human) receptor antagonism. AID 793. NPY-Y2 expressing cells, antagonist mode. inhibition, % at 2.7 µM. 140,000 tested, 0.99% active. P49146; in the data active = inhibition above about 17%
# A number is an active result; . = inactive; / = no result given. Compounds with a hit are over-represented: about 2.4% of the library has one in this group of screens.
SMILES,NPY-Y1 antag,S1P4 ag,S1P4 antag,NPY1 pot ag,NPY2 pot ag,NPY-Y2 antag
CN(C)CCCN(C(=O)CCc1ccccc1)c1nc2c(F)cccc2s1,.,.,.,.,.,.
CCCC[n+]1c(-c2ccc(Cl)cc2Cl)csc1Nc1ccccc1,.,.,.,.,.,.
COc1ccc(CN2CCC(CO)(Cc3ccccc3)CC2)cc1Cn1cccn1,21,.,.,.,.,/
C=CCc1ccccc1OCC(O)CN1CCN(Cc2ccc3c(c2)OCO3)CC1 (configuration not stated),.,.,.,92.2,87.1,.
CCN(CC)S(=O)(=O)c1cccc(-c2nnc(SCC(=O)c3cc(C)n(C)c3C)o2)c1,.,.,.,.,.,.
CCN(Cc1ccncc1)Cc1nc(Cc2ccccc2Cl)no1,.,.,.,.,.,/
COC(=O)CSc1nnc(-c2ccc(NS(=O)(=O)c3ccccc3)cc2)o1,.,.,.,39.5,90.9,.
Cc1nc(SCC(=O)NC(=O)NC(C)(C)C)nc(C)c1C,/,.,.,.,.,/
COc1cccc(Oc2cn[nH]c2-c2ccc(OC)cc2O)c1,.,.,.,.,.,.
C=CCc1ccccc1OCC(O)CN1CCN(CCN2C(=O)c3cccc4cccc(c34)C2=O)CC1 (configuration not stated),.,.,.,53.9,45.3,.
Cc1ccc(C(C(=O)NCc2ccco2)N(C(=O)CNC(=O)c2cccs2)c2c(C)cc(C)cc2C)cc1 (configuration not stated),.,.,.,.,.,.
CC(C)(C)OC(=O)N[C@@H](Cc1ccccc1)c1nnc(S(=O)(=O)Cc2ccccc2)o1,.,.,73,.,.,.
Cc1ccccc1NC(=O)C(c1ccccc1)C1CCCC1 (configuration not stated),25.6,.,.,.,.,23.3
C=CCc1ccccc1OCC(O)CN(CC)CC (configuration not stated),.,.,.,103,89,.
Cc1cccc(C)c1NC(=O)C[N+](C)(C)CC(O)COc1cccc2ccccc12 (configuration not stated),.,.,.,98,66,/
CCN(CC)c1ccc(/C=N/NC(=O)c2cccc(S(=O)(=O)Nc3ccccc3OC)c2)c(O)c1,.,.,.,47,35,.
C/C(=N\Nc1nc2ccccc2s1)c1ccc2c(c1)OCO2,35.2,.,.,.,.,31.1
CC12CC(NC(=O)N1c1ccc(C(=O)N3CCN(c4ccccn4)CC3)cc1)c1ccccc1O2 (configuration not stated),.,.,.,52,35,.
CCCCC(C)(O)C/C=C/[C@H]1[C@H](O)CC(=O)[C@@H]1CCCCCCC(=O)OC (some centres not stated),106.4,.,.,.,.,93.2
COc1ccc(CCNCC(O)COc2cccc(Br)c2)cc1 (configuration not stated),.,.,.,75,63,/
CC(C)Cc1nc2oc3c(N4CCN(CCO)CC4)ncnc3c2c2c1CCCC2,.,.,.,.,.,17.1
CC(=O)N(CCS(=O)(=O)c1ccc(Cl)cc1)Cc1cccs1,/,.,.,.,.,/
Cc1c(Cl)sn(-c2ccc(Cl)cc2)c1=O,.,.,.,.,.,/
COc1ccc(NC(=O)C2CCCN2C(=O)Oc2ccccc2)cc1 (configuration not stated),.,.,.,.,.,/
CSc1ccc(NC(=O)NCc2ccccc2)cc1,/,.,.,.,.,/
SMILES,NPY-Y1 antag,S1P4 ag,S1P4 antag,NPY1 pot ag,NPY2 pot ag,NPY-Y2 antag
CCCCCn1c(=N)n(CC(O)COc2ccccc2OC)c2ccccc21 (configuration not stated),25,.,.,.,.,35
COc1ccc(CCNC(=S)NCCc2ccc(OC)c(OC)c2)cc1OC,/,.,.,.,.,/
Cc1ccc(OCC(=O)O/N=C(\N)Cc2ccc(Cl)cc2)cc1,22,.,.,.,.,21
Cc1cc(/C=N/NC(=O)C(=O)NCc2ccccn2)c(C)n1-c1ccccc1,.,.,.,.,.,.
COc1ccc(C)cc1NS(=O)(=O)c1ccc(NC(=O)CN(c2cc([N+](=O)[O-])ccc2C)S(C)(=O)=O)cc1,.,.,.,40.3,26.9,.
COC(=O)c1c(-c2c(Cl)cccc2Cl)noc1C(=O)NN,/,.,.,.,.,/
CCCCn1c2c(c(=N)c3c1CCC3)CCC2,.,.,.,.,.,.
CC(C)(C)C(=O)/C(=C\c1ccc([N+](=O)[O-])cc1)n1cncn1,.,.,55,.,.,.
COc1cccc2c1C(CO)N1C(C#N)C3CC(C(=O)O)C(C1C2)N3C (configuration not stated),/,.,93.6,.,.,/
CCCC(=O)Nc1ccc2oc(-c3ccncc3)nc2c1,.,.,.,.,.,.
CN(C)CCOc1nc(-c2ccccc2)nc2c1oc1ccccc12,.,.,.,59,69,.
Cc1cccc(NS(=O)(=O)c2ccc(NC(=O)CN(c3cc([N+](=O)[O-])ccc3C)S(C)(=O)=O)cc2)c1,.,.,.,50.5,42.0,.

# Screening results from PubChem.
